Results published in paper PMC4675651 (Drug Design, Development and Therapy, 2015).
“Also recorded” adds a separate entry of the source. Where two headings read alike, the source gives them in different places.

Key:
PTP1B = biological target: T1, PTP1B (Homo sapiens, UniProt P18031); test: PTP1B inhibition measurement; format: biochemical
T1 sequence (P18031 3-277 limits assumed): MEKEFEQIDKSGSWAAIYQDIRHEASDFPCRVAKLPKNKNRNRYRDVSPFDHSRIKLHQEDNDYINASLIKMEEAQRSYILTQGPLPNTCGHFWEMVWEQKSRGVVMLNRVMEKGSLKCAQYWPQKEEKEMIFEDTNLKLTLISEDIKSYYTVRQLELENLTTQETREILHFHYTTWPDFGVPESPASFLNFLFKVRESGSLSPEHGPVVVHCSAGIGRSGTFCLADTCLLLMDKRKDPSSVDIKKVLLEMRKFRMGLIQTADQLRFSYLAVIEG
In short: (§1)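 Recombinant catalytic domains in pH 7.0 buffer (50 mmol/L MOPS, 100 mmol/L NaCl, 1 mmol/L EDTA, 1 mmol/L DTT, 1 mg/mL BSA). Enzyme preincubated with test compound 5 min at 37 °C. Then pNPP (100 mmol/L stock) added, 10 min at 37 °C. Stopped with NaHCO3; p-nitrophenol read at 405 nm. IC50 by fitting concentration–inhibition curves; triplicate points.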

T2DM mice = format: in vivo; conditions: for Serum TC / Serum TG / Body weight / Effect on serum TC and TG: T2DM mice; for Serum TC / Serum TG: 200 mg/kg oral once per day, mean ± SD (n=8–10); for Body weight: 200 mg/kg oral once a day for 8 weeks; for Effect on serum TC and TG: 200 mg/kg oral, 8 weeks
In short: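 Male Kunming mice (8 weeks, 18–22 g) fed high-fat diet (20% sucrose, 10% lard, 2.5% cholesterol, 1% sodium cholate, 66.5% chow) for 4 weeks. After an 8 h fast, STZ 35 mg/kg i.p. in citrate-buffered saline pH 4.4, daily for 1 week. Test compound by oral gavage daily for 8 weeks, DMSO stock diluted in 0.9% saline; saline vehicle. Weekly 8-h-fasted tail-vein glucose (glucometer) and body weight; serum TG/TC by kits.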

[1] = test system: insulin signaling (IRβ, AKT, ERK1/2, GLUT4, phosphotyrosine) in C2C12 myotubes; test: Western blot of insulin signaling in insulin-stimulated C2C12 myotubes; format: cell-based
In short: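 C2C12 myoblasts at 75% confluence were differentiated in DMEM with 2% horse serum for 4–6 days. Myotubes were pretreated 1 h with test compound (in DMSO), then given 10 nM insulin for 10 min. Whole-cell lysates and plasma-membrane fractions were blotted (10% SDS-PAGE) for phospho/total IRβ, AKT, ERK1/2, GLUT4, phosphotyrosine and actin; ECL detection. Phospho normalised to total, expressed as fold of insulin alone; n=3.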

TCPTP = biological target: T2, TCPTP (Homo sapiens, UniProt P17706); test: PTP selectivity panel; format: biochemical
T2 sequence (P17706 5-275 limits assumed): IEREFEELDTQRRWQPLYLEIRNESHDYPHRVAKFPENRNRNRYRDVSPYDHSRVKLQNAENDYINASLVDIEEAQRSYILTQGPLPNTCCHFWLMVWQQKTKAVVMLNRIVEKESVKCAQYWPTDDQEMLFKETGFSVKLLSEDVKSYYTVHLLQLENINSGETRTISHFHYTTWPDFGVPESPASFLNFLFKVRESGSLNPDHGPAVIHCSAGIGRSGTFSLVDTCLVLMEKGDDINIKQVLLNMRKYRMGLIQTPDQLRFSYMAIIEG
In short: as §1

SHP1 = biological target: T3, SHP1 (Homo sapiens, UniProt P29350); test: PTP selectivity panel; format: biochemical
T3 sequence (P29350 244-515 limits assumed): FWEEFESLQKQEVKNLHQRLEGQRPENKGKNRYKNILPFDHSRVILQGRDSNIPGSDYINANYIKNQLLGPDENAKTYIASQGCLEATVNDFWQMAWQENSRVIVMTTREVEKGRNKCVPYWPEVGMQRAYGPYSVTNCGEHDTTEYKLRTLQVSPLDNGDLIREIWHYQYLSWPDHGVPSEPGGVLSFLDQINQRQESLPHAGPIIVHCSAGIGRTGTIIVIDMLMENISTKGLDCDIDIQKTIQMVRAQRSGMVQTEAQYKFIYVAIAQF
In short: as §1

HePTP = biological target: T4, HePTP (Homo sapiens, UniProt P35236); test: PTP selectivity panel; format: biochemical
T4 sequence (P35236 97-350 limits assumed): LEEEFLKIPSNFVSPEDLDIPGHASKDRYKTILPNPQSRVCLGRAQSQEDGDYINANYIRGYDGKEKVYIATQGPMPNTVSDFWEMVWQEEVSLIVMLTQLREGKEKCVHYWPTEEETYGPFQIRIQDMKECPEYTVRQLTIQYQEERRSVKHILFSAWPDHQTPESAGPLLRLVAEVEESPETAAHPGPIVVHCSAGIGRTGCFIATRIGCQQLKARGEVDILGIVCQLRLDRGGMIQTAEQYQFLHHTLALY
In short: as §1

PTP1B−/− mice = test: Honokiol treatment of PTP1B gene knockout mice; format: in vivo; conditions: pre-experiments, Figure S2
SHP2 = biological target: T5, SHP2 (Homo sapiens, UniProt Q06124); test: PTP selectivity panel; format: biochemical
T5 sequence (Q06124 247-517 limits assumed): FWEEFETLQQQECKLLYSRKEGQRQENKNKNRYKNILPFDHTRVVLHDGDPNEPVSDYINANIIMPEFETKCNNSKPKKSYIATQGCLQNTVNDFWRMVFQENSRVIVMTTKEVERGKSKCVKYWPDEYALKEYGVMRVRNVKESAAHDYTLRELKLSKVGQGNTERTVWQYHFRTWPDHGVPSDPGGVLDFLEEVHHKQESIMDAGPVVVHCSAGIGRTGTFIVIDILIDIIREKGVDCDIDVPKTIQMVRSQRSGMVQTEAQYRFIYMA
In short: as §1

C2C12 cells = test: MTT cytotoxicity assay; format: cell-based; conditions: 24 hours
In short: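 C2C12 cells were grown in DMEM with 10% FBS at 37 °C, 5% CO2, seeded in 96-well plates and exposed to test compound for 24 h. MTT (5 mg/mL stock) was added for 4 h at 37 °C. Formazan was dissolved in DMSO and read at 490 nm. Viability is relative to untreated control (100%). Six wells per treatment; three independent experiments.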

L6 myotubes = conditions: ref Choi et al [19]; cited from earlier work
PPAR-γ = conditions: in vitro; ref Atanasov et al [18]; cited from earlier work
[2] = test system: insulin signaling (IRβ, AKT, ERK1/2, phosphotyrosine) in adipose tissue, skeletal muscle, and liver; test: Western blot of insulin signaling in tissues of T2DM mice; format: in vivo; conditions: 200 mg/kg, 8 weeks
In short: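 After 8 weeks of dosing, subcutaneous adipose, skeletal muscle and liver were snap-frozen and homogenised in SDS sample buffer lacking bromophenol blue, then spun 12,000 × g, 20 min, 4 °C. 20 µg protein run on 8–10% SDS-PAGE. Membranes blocked 2 h in 3% BSA/TBST; primaries overnight at 4 °C, HRP secondaries 2 h. ECL and densitometry; phospho normalised to total, normal mice = 100%; n=3.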

[3] = test system: murine and human adipocytes; conditions: ref Alonso-Castroa et al [20]; cited from earlier work
[4] = honokiol 0 to 30 µM 1 hour, then 10 nM insulin 10 minutes

**Q.** With `C=CCc1ccc(O)c(-c2ccc(O)c(CC=C)c2)c1` [Honokiol] as the compound, how does the Ki (PTP1B) read?
**A.** The Ki was 6.67 µM.

**Q.** What about the “Inhibition type on PTP1B” value (PTP1B; Lineweaver–Burk plot, 1/v versus 1/[pNPP]) of the same compound?
**A.** The value was “reversible competitive inhibitory activity; also recorded: competing with the substrate for the enzyme active site”.

**Q.** What about the “Serum TC” value (T2DM mice; 0 week) of the same compound?
**A.** Its value is 3.62 ± 0.15 mmol/L.

**Q.** And the “Serum TG” value (T2DM mice; 0 week)?
**A.** The value was 0.51 ± 0.03 mmol/L.

**Q.** What about the “Serum TC” value (T2DM mice; 8 week) of the same compound?
**A.** The value was 3.67 ± 0.16 mmol/L.

**Q.** And the “Serum TG” value (T2DM mice; 8 week)?
**A.** The value was 0.48 ± 0.03 mmol/L.

**Q.** And the Body weight (T2DM mice)?
**A.** The Body weight was “decreased at early treatment and then gradually increased”.

**Q.** What about the “Effect on serum TC and TG” value (T2DM mice) of the same compound?
**A.** The value was “does not affect TC and TG”.

**Q.** And the Macroscopic organ toxicity (T2DM mice; brain, heart, kidneys, liver, spleen, stomach, large and small intestine, and lungs)?
**A.** The Macroscopic organ toxicity was “no macroscopic toxicity”.

**Q.** And the “Dose with the most significant hypoglycemic effects (pre-experiments)” value (T2DM mice; series 10, 50, 100, 150, 200, 250, and 300 mg/kg, data not shown)?
**A.** Its value is 200 mg/kg.

**Q.** And the “Tyrosine phosphorylations of cellular proteins” value [1]?
**A.** The value was “enhanced”.

**Q.** What about the “Insulin-induced GLUT4 level in the plasma membrane fraction” value ([1]; GLUT4 in whole cell lysates not altered) of the same compound?
**A.** Its value is “dose-dependently increased”.

**Q.** What about the “Insulin-stimulated tyrosine phosphorylation of ERK” value [1, 4] of the same compound?
**A.** Its value is “enhances”.

**Q.** And the “Insulin-stimulated tyrosine phosphorylation of IRβ” value [1, 4]?
**A.** The value was “largely enhanced”.

**Q.** And the “Serine phosphorylation of AKT” value [1, 4]?
**A.** The value was “enhances”.

**Q.** And the IC50 (TCPTP)?
**A.** Its IC50 is 604.4 ± 4.89 µM.

**Q.** What about the “Selectivity on PTP1B over TCPTP” value (TCPTP; from IC50 values) of the same compound?
**A.** Its value is “approximately ninefold”.

**Q.** What about the IC50 (SHP1) of the same compound?
**A.** Its IC50 is 763.2 ± 5.49 µM.

**Q.** What about the “Selectivity on PTP1B over SHP1” value (SHP1; from IC50 values) of the same compound?
**A.** The value was ~ 12 fold.

**Q.** What about the IC50 (HePTP) of the same compound?
**A.** The IC50 was 890 ± 9.46 µM.

**Q.** What about the “Selectivity on PTP1B over HePTP” value (HePTP; from IC50 values) of the same compound?
**A.** Its value is ~ 14 fold.

**Q.** And the “Blood glucose in PTP1B−/− mice” value (PTP1B−/− mice)?
**A.** The value was “cannot affect; also recorded: No hypoglycemic potency”.

**Q.** What about the “Body weight in PTP1B−/− mice” value (PTP1B−/− mice) of the same compound?
**A.** The value was “No potency of honokiol on the amelioration of body weight”.

**Q.** What about the IC50 (SHP2) of the same compound?
**A.** The IC50 was 785.5 ± 6.83 µM.

**Q.** What about the “Selectivity on PTP1B over SHP2” value (SHP2; from IC50 values) of the same compound?
**A.** Its value is ~ 12 fold.

**Q.** And the “Maximum concentration without cytotoxicity” value (C2C12 cells)?
**A.** Its value is 40 µM.

**Q.** And the Glucose uptake (L6 myotubes)?
**A.** Its Glucose uptake is “stimulates glucose uptake”.

**Q.** What about the PPAR-γ activation (PPAR-γ) of the same compound?
**A.** The PPAR-γ activation was “novel nonadipogenic partial PPAR-γ activator”.

**Q.** What about the “Serine phosphorylation of AKT in adipose tissue, skeletal muscle, and liver” value [2] of the same compound?
**A.** The value was “enhanced”.

**Q.** And the “Tyrosine phosphorylation of ERK in adipose tissue, skeletal muscle, and liver” value [2]?
**A.** Its value is “enhanced”.

**Q.** And the Glucose uptake [3]?
**A.** Its Glucose uptake is “stimulates glucose uptake”.

**Q.** Which results are given for `CN(C)C(=N)N=C(N)N` [Metformin, reference compound]?
**A.** Serum TC (T2DM mice; 0 week): 3.70 ± 0.31 mmol/L; Serum TG (T2DM mice; 0 week): 0.54 ± 0.02 mmol/L; Serum TC (T2DM mice; 8 week): 3.57 ± 0.11 mmol/L; Serum TG (T2DM mice; 8 week): 0.49 ± 0.04 mmol/L; Body weight (T2DM mice): stable body weight; Effect on serum TC and TG (T2DM mice): no significant difference
